Screens (PubChem BioAssay)
Sampled rows, rich in hits. Any-hit rate of the full collection: about 7.6%.
M1 antag – blocks the rat M1 muscarinic receptor response to acetylcholine. P08482. CHO-M1 cells, Fluo-4 calcium, ACh EC80 antagonist mode; active compounds read low. B-score at 10 µM. 64,000 tested, 3.4% active;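 active = calcium fluorescence response, raw or row-and-column corrected B-score, differing from the plate sample mean either way at a set confidence level, mostly lower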
DAT uptake mod – modulates human dopamine transporter uptake under cocaine. Q01959. LLC-PK1 hDAT cells, [14C]-dopamine uptake with cocaine IC80; actives deviate in either direction. B-score at 10 µM. 110,000 tested, 1.3% active. AID 449768;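 active = Z score or B-score, a plate-position-corrected score, falls beyond the plate's 99.7% confidence bounds, in either direction; inactive = both scores lie inside the 99.7% bounds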;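 also: scored against the spread of the other compound wells on the same plate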
Target sequence (Q01959 whole entry, looked up): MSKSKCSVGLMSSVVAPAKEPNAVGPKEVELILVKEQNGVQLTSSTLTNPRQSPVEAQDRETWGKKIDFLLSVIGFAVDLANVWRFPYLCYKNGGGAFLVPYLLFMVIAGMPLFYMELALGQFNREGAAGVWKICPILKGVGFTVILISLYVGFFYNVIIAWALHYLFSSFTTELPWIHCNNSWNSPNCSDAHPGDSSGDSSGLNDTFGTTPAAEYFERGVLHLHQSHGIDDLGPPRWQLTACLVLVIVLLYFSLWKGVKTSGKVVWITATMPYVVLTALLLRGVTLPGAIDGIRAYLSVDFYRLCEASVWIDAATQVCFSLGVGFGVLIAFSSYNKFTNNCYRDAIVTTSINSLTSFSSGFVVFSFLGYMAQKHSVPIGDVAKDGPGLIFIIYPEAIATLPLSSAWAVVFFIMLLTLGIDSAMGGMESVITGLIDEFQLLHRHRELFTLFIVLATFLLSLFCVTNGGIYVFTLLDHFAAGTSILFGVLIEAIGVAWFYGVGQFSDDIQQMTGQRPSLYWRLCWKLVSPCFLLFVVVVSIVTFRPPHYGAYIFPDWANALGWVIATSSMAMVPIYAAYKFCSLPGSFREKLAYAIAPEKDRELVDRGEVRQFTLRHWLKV
HEK293 NFkB inh – inhibitors of the PMA/ionomycin-induced NF-kB reporter in HEK293 cells; HEK-293 NF-kB luciferase reporter, luminescence; inhibition, % at 3 µM; 62,000 tested, 0.21% active; AID 465;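 active = inhibition above the mean of all tested compounds plus 3 SD, cut at about 40% in these data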;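 also: 0% = stimulated DMSO wells and 100% = 10 µM reference inhibitor 5653914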
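Timing: 1 h pretreatment, 16 h stimulation, 37 °C; system: HEK-293 cells with stable firefly luciferase reporter driven by four HIV NF-kB elements; doses: 3 µM once, 0.30% DMSO; measured by: luciferase luminescence; control set: DMSO and 10 µM reference inhibitor; repeats: single test; reagent: PMA plus ionomycin mix as NF-kB-activating stimulus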
M1 agonist – M1 muscarinic receptor agonism; CHO-M1 cells, Fluo-4 calcium fluorescence, agonist mode; active compounds read high; B-score at 10 µM; 64,000 tested, 3% active;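 active = fluorescence rise, raw or as B-score row- and column-corrected plate score, outside the 99.7% band of its plate's samples, either direction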
D1 allo mod – allosteric modulators of human D1 dopamine receptor; P21728; HEK293 D1, CRE-luciferase, dopamine EC30 potentiation; actives deviate in either direction; B-score at 10 µM; 58,000 tested, 5.9% active; AID 641;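 active = luminescence count or its row- and column-corrected plate score outside the 99.7% band of the plate's sample wells, on either side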
Jurkat tox 60K – cytotoxicity toward Jurkat cells; Jurkat E6.1 viability, ATP luminescence, 48 h; inhibition, % at 4 µM; 56,000 tested, 1.2% active; AID 463;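 active = inhibition above the mean inhibition of all tested compounds plus 3 SD, cut at about 28% in these data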
M1 antag conf – confirmation of rat M1 muscarinic receptor antagonists | shares compounds with M1 antag | CHO-M1 cells, Fluo-4 calcium, ACh EC80 antagonism; active compounds read low | calcium response (max-min fluorescence) at 10 µM | 1,700 tested, 43% active;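 active = calcium response below the same-plate mean of wells given acetylcholine alone at its 80%-effect dose, minus 3 SD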;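 also: raw fluorescence intensity difference in arbitrary instrument units and not normalized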
mGluR4 antag – acts on human mGluR4 in M1 antagonist selectivity test; shares compounds with M1 antag; CHO-mGluR4 calcium flux, Fluo-4 fluorescence, glutamate EC80; active compounds read low; fluorescence response (max-min) at 10 µM; 1,700 tested, 0.9% active;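 active = fluorescence response below the plate's average for near-maximal glutamate wells, less 3 SD of those wells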;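 also: raw unnormalized fluorescence span taken in the window right after glutamate addition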
Active calls of the source: *; . = no result given.

SMILES	M1 antag	DAT uptake mod	HEK293 NFkB inh	M1 agonist	D1 allo mod	Jurkat tox 60K	M1 antag conf	mGluR4 antag
CCCN1Cc2cccc(C(=O)Nc3ccc(N4CCN(CC)CC4)cc3)c2C1=O	-1.7*	.	11	-0.018	1.8	-8	354*	210
Cc1nc(NCc2ccco2)c2c3c(sc2n1)CCC3	-1.9*	0.078	-16	0.12	-4.7*	36*	621	268
C=C(C)CSc1nnc(-c2ccc(OC)cc2)n1N	.	0.94	.	.	.	.	.	.
O=S(=O)(c1ccc(OCC(O)CN2CCC(Cc3ccccc3)CC2)cc1)N1CCOCC1 (stereo not drawn)	-1*	-2.2	8	-0.38	-1.2	10	458	212
COC(=O)c1[nH]c2ccc(Cl)cc2c1NC(=O)CCN1CCN(C2CCCCC2)CC1	-9.6*	0.18	10	-0.02	-0.055	1	51*	213
O=C(c1ccc(COc2ccc3c(c2)CCC3)o1)N1CCN(c2ccccc2)CC1	-0.43	0.97	-8	-0.83	0.13	6	.	.
O=C(CSc1nnc(-c2ccccc2)o1)N1CCc2ccccc2C1	-0.84	.	9	-0.53	-0.42	6	.	.
O=C(O)c1ccc(S(=O)(=O)N2CCCCCC2)cc1	.	-0.046	.	.	.	.	.	.
CS(=O)(=O)N(CC(=O)N1CCN(c2ccc(F)cc2)CC1)c1cccc(Cl)c1	.	0.032	.	.	.	.	.	.
CCOC(=O)N1CCC(NC(=O)c2sc3nc4n(c(=O)c3c2C)CCCC4)CC1	-2.6*	0.15	12	0.58	0.45	.	612	279
OC(COc1ccc(OCc2ccccc2)cc1)CN1CCCCC1 (stereo not drawn)	-6.6*	-0.0069	-20	-1.4	-0.54	4	358*	249
Oc1c(C(c2cccs2)N2CCN(c3ccccc3)CC2)sc2ncnn12 (stereo not drawn)	-0.29	1.3	10	-0.27	-1.1	-5	.	.
CN1/C(=C\C(=O)c2cccs2)Sc2ccccc21	-6.5*	0.084	5	-1.1	-4.8*	8	545	179
O=C(NCC1CCCO1)C1CCC(N2C(=O)c3ccccc3C2=O)CC1 (stereo not drawn)	-1.2	0.24	15	-0.5	-0.14	-2	.	.
Cc1ccc(S(=O)(=O)N2CCC(C(=O)NCCN3CCCCCC3)CC2)cc1	-3.5*	-0.17	10	-0.47	0.59	2	527*	217
O=S1(=O)CC=C(CSc2nc3ccccc3[nH]2)C1	-2.3*	-0.021	19	0.056	.	10	566	201
COc1cc(OC)cc(C(=O)NC(C(=O)NCCN(C)C)C23CC4CC(CC(C4)C2)C3)c1 (stereo not drawn)	-0.43	-0.74	-6	-0.55	0.068	13	.	.
CCOC(=O)CC(Nc1nc(N2CCOCC2)nc(N2CCOCC2)n1)c1ccccc1Cl (stereo not drawn)	-12*	-0.4	24	-0.05	1.4	4	366*	242
O=S(=O)(c1ccc(F)cc1)N1CCC(O)(c2ccc3c(c2)OCO3)CC1	-1.3	-0.24	5	-1.4	-0.28	-4	.	.
CCN(CC)CCN1C(=O)C2C3c4ccccc4C(c4ccccc43)C2C1=O (stereo not drawn)	-3.6*	0.26	8	-0.0039	-0.61	5	561	271
CCN1CCCC1CNC(=O)CSc1cc(=O)n(CC)c2ccccc12 (stereo not drawn)	-0.52	-0.7	22	1.1	-0.84	-2	.	.
Cc1ccc2nc(NC3=NCN(C4CCCCC4)CN3)nc(C)c2c1	-0.36	.	6	-0.096	-0.42	-1	.	.
Cn1c(=O)c2c(nc(CN3CCCCC3)n2CCCc2ccccc2)n(C)c1=O	-0.13	1.9	10	0.69	-0.73	.	.	.
Cc1nc2c(Cl)cc(Cl)cc2[nH]1	.	-1.9	.	.	.	.	.	.
CCc1ccc(NC(=O)Nc2cccs2)cc1	-2.3*	-0.021	-34	-0.46	-0.25	1	569	215
SMILES	M1 antag	DAT uptake mod	HEK293 NFkB inh	M1 agonist	D1 allo mod	Jurkat tox 60K	M1 antag conf	mGluR4 antag
CSC1=NCCN1C(=O)c1cccs1	-0.11	-2.1	3	-0.31	3.5	-6	.	.
Cn1c(=O)oc2cc(S(=O)(=O)N3CCC(C(=O)NCc4cccs4)CC3)ccc21	-0.36	-0.4	-10	-0.081	-0.061	-10	.	.
O=C(CNC1CCCCCC1)Nc1ccc(S(=O)(=O)NC2CC2)cc1	-4.8*	-0.093	1	-0.96	-0.045	6	182*	255
CCCc1nc2oc3c(NCCN(C)C)ncnc3c2c2c1CCCC2	-6.4*	-0.93	23	1.8	3.2*	6	498	259
CC1CCc2nc(NC(=O)CN3CCN(c4ccccc4)CC3)sc2C1 (stereo not drawn)	-0.039	0.046	6	-0.029	0.052	-8	.	.
COC(=O)c1ccc2c(=O)n(Cc3ccc4c(c3)OCO4)c(SCC(=O)N3CCCC3)nc2c1	0.16	.	-2	-1.7	1.2	.	.	.
CC(C)n1c(=N)c(C(=O)NCCc2ccccc2)cc2c(=O)n3ccccc3nc21	-4.1*	0.89	10	4.1	-0.74	18	445*	247
Cc1ccc(-c2nnc3sc(CCc4ccccc4)nn23)cc1	.	-0.02	4	.	-0.31	-11	.	.
CC1(C)CC(=O)c2c(nn(-c3ccccc3)c2N)C1	-2.4*	0.57	8	0.34	0.035	-1	517	241
Cc1cccn2c(=O)c3cc(C(=O)NCc4cccnc4)c(=N)n(C(C)C)c3nc12	-2.5*	1.4	11	-1.2	-1.8	.	579	259
CCC(=O)N1CCc2cc(S(=O)(=O)Nc3ccc4c(c3)OCCO4)ccc21	.	-0.71	12	.	-0.23	.	.	.
CC(C)CCn1c(NCCN(C)C)nc2c1c(=O)[nH]c(=O)n2C	-4*	-0.7	21	0.074	0.051	-4	601	274
C=CCn1c(=O)c2ccccc2n2c(SCC(=O)c3ccccc3)nnc12	-0.47	0.014	3	1.6	0.48	0	.	.
CC(C)(C)c1ccccc1OCCN1CCCC1	-11*	-0.17	3	0.12	0.4	-6	176*	209
Cn1c(=O)c2c(SCc3cccnc3)nc(C3CC3)nc2n(C)c1=O	-1.8	0.033	20	1.8	3.5	10	.	.
CCN(CC)S(=O)(=O)c1ccc(C(=O)OC2CCCCC2CN(C)C)cc1 (stereo not drawn)	-4.6*	0.033	-8	0.048	.	5	509	219
CCOC(=O)N1CCC2(CC1)CC(=O)c1c(ccc3oc(C(=O)O)c(C)c13)O2	-3.3*	-0.48	12	0.044	0.38	-9	668	242
N=c1sccn1CC(=O)Nc1cccc(Oc2ccccc2)c1	-2.4*	0.013	14	0.88	-0.97	7	381*	238
CCOCCn1c(SCCc2ccccc2)nc2c1c(=O)[nH]c(=O)n2C	-0.21	-0.0081	11	1.3	0.51	-1	.	.
Cc1ccc(-c2nc3cccnc3s2)cc1NS(=O)(=O)c1cccs1	.	-0.65	.	.	.	.	.	.
